Reference: ChEMBL document CHEMBL1250515, “4-(3-Halo/amino-4,5-dimethoxyphenyl)-5-aryloxazoles and -N-methylimidazoles that are cytotoxic against combretastatin A resistant tumor cells and vascular disrupting in a cisplatin resistant germ cell tumor model” (J Med Chem, 2010)
Calls of active or inactive are those of the source. The calls are words filed in the database; no cut-off is given here.

Tests used:
[1] = system: 1411HP; assay: Antitumor activity against human 1411HP cells xenografted in mouse assessed as swelling of tumor at 30 mg/kg, ip after 24 hrs; format: functional, organism-based; set-up: dose 30 mg/kg
How it was run: (§1)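 Mice carried subcutaneous left-flank xenografts from 10 million 1411HP cells in 150 μL PBS. After 4 weeks, two mice with tumors of ~1 cm³ received a single ip dose of 30 mg/kg. Tumors were inspected for swelling and hemorrhage after 24 h. Body weight was recorded twice weekly, and daily during therapy.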

[2] = species on record: Gallus gallus; assay: Antiangiogenic activity in vascular system of fertilized chicken embryo assessed as vessel shrinkage after 24 hrs by CAM assay; format: functional, tissue-based
[3] = system: HL-60; assay: Induction of apoptosis in human HL60 cells at 10 uM after 16 hrs by TUNEL assay; format: functional
[4] = Inhibition of tubulin polymerization by fluorescence-based assay; details: TDE = time-dependent effect
How it was run: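 Purified tubulin polymerization kit, fluorescence-based; polymerization followed as relative fluorescence units at excitation 360 nm and emission 465 nm. Compounds and reference agents tested at 3 μM. Four to five independent experiments.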

[5] = Cytotoxicity against human vinblastine-resistant KBV1 cells after 72 hrs by MTT assay; format: functional, cell-based; details: KB-V1, 72 h
How it was run: (§2)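 MTT read-out. HL-60 seeded at 5 × 10⁵/mL and adherent lines at 5 × 10⁴/mL, precultured 24 h, then exposed to compounds for 72 h at 37 °C, 5% CO₂. MTT final 0.05% (HL-60, 518A2) or 0.1% (others), 2 h. Formazan dissolved in SDS/DMSO/acetic acid; A570 minus A630. Quadruplicates; viability relative to controls; IC50 from four-parameter Hill fit.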

[6] = system: 1411HP; assay: Antitumor activity against human 1411HP cells xenografted in mouse assessed as slow regrowth of tumor at 30 mg/kg, ip single dose
[7] = species on record: Gallus gallus; assay: Antiangiogenic activity in vascular system of fertilized chicken embryo assessed as complete degradation of vascular system after 3 days by CAM assay; format: functional, tissue-based
[8] = system: 518A2; assay: Induction of apoptosis in human 518A2 cells assessed as intact mitochondria at 5 uM after 72 hrs relative to control; format: functional
[9] = system: 1411HP; assay: Antitumor activity against human 1411HP cells xenografted in mouse assessed as intratumoral hemorrhage at 30 mg/kg, ip after 24 hrs; format: functional, organism-based; set-up: dose 30 mg/kg; how it was run: as §1
[10] = system: HL-60; assay: Cytotoxicity against human HL60 cells after 72 hrs by MTT assay; format: functional, cell-based; details: HL-60, 72 h; how it was run: as §2
[11] = system: HT-29; assay: Cytotoxicity against human HT-29 cells after 72 hrs by MTT assay; format: functional, cell-based; details: HT-29, 72 h; how it was run: as §2
[12] = Cytotoxicity against human 518A2 cells after 72 hrs by MTT assay; format: functional, cell-based; details: 518A2, 72 h; how it was run: as §2
[13] = system: HL-60; assay: Induction of apoptosis in human HL60 cells assessed as ROS production at 50 uM after 24 hrs by NBT reduction assay relative to control; format: functional
[14] = Cytotoxicity against human multidrug-resistant MCF7/Topo cells after 72 hrs by MTT assay; format: functional, cell-based; how it was run: as §2
[15] = system: 518A2; assay: Induction of apoptosis in human 518A2 cells assessed as ROS production at 50 uM after 24 hrs by NBT reduction assay relative to control; format: functional
[16] = Cytotoxicity against human cisplatin-resistant 1411HP cells after 96 hrs by SRB assay; format: functional, cell-based
How it was run: (§3)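 Germ cell tumor lines seeded on day 0 at densities ensuring exponential growth, exposed from day 1 to drug at 0.001–10 μM in medium. Surviving cells relative to untreated controls read on day 5 by sulforhodamine B colorimetric assay (96 h exposure). IC50 from four-parameter Hill fit of concentration-response curves.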

[17] = system: HL-60; assay: Induction of apoptosis in human HL60 cells assessed as intact mitochondria at 5 uM after 72 hrs relative to control; format: functional
[18] = Cytotoxicity against human H12.1 cells after 96 hrs by SRB assay; format: functional, cell-based; how it was run: as §3
[19] = system: Mus musculus; assay: Toxicity in human 1411HP cells xenografted mouse at 20 mg/kg, ip qd for 2 days; format: organism-based; set-up: dose 20 mg/kg, route intraperitoneal
How it was run: (§4)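 Subcutaneous flank xenografts were grown from 10 million 1411HP cells in 150 μL PBS. Two mice with tumors of ~2.5 cm³ were dosed ip at 20 mg/kg on 2 consecutive days. Tumor volume was measured by caliper as a² × b × 0.5. Body weight was recorded twice weekly, and daily during therapy.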

[20] = system: Mus musculus; assay: Toxicity in human 1411HP cells xenografted mouse assessed as body weight change at 20 mg/kg, ip administered on day 16/17 and 35/36; format: organism-based; set-up: dose 20 mg/kg, route intraperitoneal; details: in vivo
[21] = system: Mus musculus; assay: Toxicity in human 1411HP cells xenografted mouse at 20 mg/kg, ip administered on day 16/17 and 35/36; format: organism-based; set-up: dose 20 mg/kg, route intraperitoneal; details: in vivo
[22] = system: 1411HP; assay: Antitumor activity against human 1411HP cells xenografted in mouse assessed as tumor regression at 20 mg/kg, ip administered on day 16/17 and 35/36; format: functional, organism-based; set-up: dose 20 mg/kg
[23] = system: Mus musculus; assay: Toxicity in human 1411HP cells xenografted mouse at 30 mg/kg, ip; format: organism-based; set-up: dose 30 mg/kg, route intraperitoneal; details: in vivo; how it was run: as §1
[24] = system: 1411HP; assay: Antitumor activity against human 1411HP cells xenografted in mouse assessed as tumor regression at 20 mg/kg, ip qd for 2 days; format: functional, organism-based; set-up: dose 20 mg/kg; how it was run: as §4
[25] = system: 1411HP; assay: Antitumor activity against human 1411HP cells xenografted in mouse assessed as prolonged periods of stabilization at 20 mg/kg, ip administered on day 16/17 and 35/36; format: functional, organism-based; set-up: dose 20 mg/kg
[26] = system: 1411HP; assay: Antitumor activity against human 1411HP cells xenografted in mouse assessed as slow regrowth of tumor at 20 mg/kg, ip qd for 2 days; format: functional, organism-based; set-up: dose 20 mg/kg; how it was run: as §4

Row | SMILES | Activity [2] | Activity [3] [%] | IC50 [5] [nM] | Activity [7] | Activity [8] [%] | IC50 [10] [nM] | IC50 [11] [nM] | IC50 [12] [nM] | Activity [13] [%] | IC50 [14] [nM] | Activity [15] [%] | Activity [17] [%] | further results
1 | COc1ccc(-c2c(-c3cc(Br)c(OC)c(OC)c3)ncn2C)cc1N.Cl.Cl | inactive | 60 | 200 | inactive | 80 | 0.1 | 0.02 | 6.4 | 1.5 | 340 | 3.8 | 66 | Activity [1]: Active; inhibition [4]: tde; Activity [6]: Active; Activity [9]: Active; IC50 [16]: 54 nM; IC50 [18]: 22 nM
2 | COc1ccc(-c2c(-c3cc(Cl)c(OC)c(OC)c3)ncn2C)cc1F.Cl |  |  |  |  | 84 | > 10000 | 530 | 400 | 1.6 |  | 4.8 | 55 | 
3 | COc1cc(-c2ncn(C)c2-c2ccc(N(C)C)cc2)cc(Br)c1OC.Cl |  |  |  |  | 82 | 0.2 | 4.3 | 860 | 1.6 |  | 6.7 | 63 | 
4 | COc1cc(-c2ncn(C)c2-c2ccc3c(Cl)cn(C)c3c2)cc(N)c1OC.Cl |  |  | 160 |  | 77 | 0.04 | 14 | 3100 | 1.6 | 3.8 | 6.4 | 60 | 
5 | COc1ccc(-c2ocnc2-c2cc(N)c(OC)c(OC)c2)cc1N.Cl | inactive | 60 | 0.01 | inactive | 85 | 3.8 | 57 | 2 | 1.5 | 1.23 | 3.5 | 62 | 
6 | COc1ccc(-c2c(-c3cc(OC)c(OC)c(OC)c3)ncn2C)cc1N |  |  | 300 |  | 87 | > 100000 | 64 | > 100000 | 2.2 | > 10000 | 1.5 | 74 | 
7 | COc1ccc(-c2c(-c3cc(Cl)c(OC)c(OC)c3)ncn2C)cc1N.Cl.Cl | Active | 60 | 400 | Active | 80 | 0.2 | 0.06 | 62 | 1.8 | 320 | 4.4 | 65 | Activity [1]: Active; Activity [19]: Non-toxic; inhibition [4]: tde; Activity [20]: Non-toxic; Activity [21]: Non-toxic; Activity [22]: Active; Activity [23]: Non-toxic; Activity [9]: Active; Activity [24]: Active; IC50 [16]: 60 nM; Activity [25]: Active; Activity [26]: Active; IC50 [18]: 30 nM
